Published values of several laboratories.
Protocols differ between the studies behind these lines.
TEC phosphorylated: Tyrosine-protein kinase Tec, phosphorylated (TEC, Homo sapiens, UniProt P42680)
TEC: Tyrosine-protein kinase Tec (TEC, Homo sapiens, UniProt P42680)

| SMILES | target | test | conditions | endpoint | result |
| --- | --- | --- | --- | --- | --- |
| COc1cc(Cl)c(C(=O)N[C@@H](CN[C@H]2CC[C@@H](N)CC2)Cc2ccc(C#N)cc2)cc1-c1ccc(CN[C@H](C)c2ccc(C)cc2)o1 | TEC phosphorylated | enzyme activity, inhibitor | 1 µM | remaining activity | 90% |
| CC(=O)N1CCC(c2ccc(C(=O)NC3=NCCN3)cc2C(F)(F)F)CC1 | TEC | binding, competition with immobilised ligand | 1 µM | remaining binding | 100% |
| CC(C)[C@H](NC(=O)c1cc(-c2cnn3cc(-c4ccc(OCCN5CCCCC5)cc4)cnc23)cs1)C(F)(F)F | TEC | enzyme activity, inhibitor, radiometric | 15 nM | inhibition | 0% |
| CCCOc1ccc(OC)c(F)c1C(=O)c1ccc(C(=O)N[C@@H]2CNC[C@H]2NC(=O)c2ccc3[nH]ncc3c2)cc1 | TEC phosphorylated | enzyme activity, inhibitor | 10 µM | remaining activity | 50% |
| CN([C@@H]1CCc2c(CC(=O)O)c3ccccc3n2C1)S(=O)(=O)c1ccc(F)cc1 | TEC | cell-free assay, competition with immobilised ligand | 1 µM | remaining binding | 100% |
| Oc1cccc(-c2nc(N3CCOCC3)c3oc4ncccc4c3n2)c1 | TEC | cell-free assay | 0.5 µM | remaining signal | 113% |
| CC(C)(C)c1nc(-c2cccc(NS(=O)(=O)c3c(F)cccc3F)c2F)c(-c2ccnc(N)n2)s1 | TEC | enzyme activity, inhibitor, radiometric | 1 µM | remaining activity | 87% |
| O=C(O)c1cc(-c2ccc(C3CCNCC3)cc2)c2ccc(-c3ccc(C(F)(F)F)cc3)cc2c1 | TEC | cell-free assay, competition with immobilised ligand | 1 µM | remaining binding | 100% |
| CC(C)(O)[C@H]1CC[C@H](Nc2ccc3ncc(-c4cccc(C(F)(F)F)c4)n3n2)CC1 | TEC | enzyme activity, inhibitor | 1 µM | remaining activity | 104% |
| Cc1cnc(NC2CCOCC2)nc1-n1cnc(C(=O)NC(CN)c2cc(F)cc(Cl)c2)c1 (centres unmarked) | TEC phosphorylated | enzyme activity, inhibitor, radiometric | 1 µM | remaining activity | 102% |
| Cc1sc(C(=O)NC2COC2)cc1-n1cc(NC(=O)Nc2c(F)cccc2Cl)cn1 | TEC | enzyme activity, inhibitor | 10 µM | remaining activity | 91.1% |
| CCCS(=O)(=O)Nc1ccc(F)c(C(=O)c2c[nH]c3ncc(-c4ccc(Cl)cc4)cc23)c1F | TEC | enzyme activity, inhibitor | 1 µM | inhibition | < 10% |
| CCCOc1ccc([C@@H]2[C@@H](C(=O)O)[C@H](c3ccc4c(c3)OCO4)CN2CC(=O)Nc2c(CC)cccc2CC)cc1 | TEC | binding, competition with immobilised ligand | 1 µM | remaining binding | 96% |
| Nc1ncnc2occ(-c3ccc(NC(=O)Nc4cc(C(F)(F)F)ccc4F)cc3)c12 | TEC | cell-free assay, inhibitor | 20 µM | remaining signal | 53% |
| CN1CC(Oc2cnc(C#N)cc2-c2ccn3nc(NC(=O)C4CC4)cc3c2)C1 | TEC phosphorylated | enzyme activity, inhibitor | 1 µM | inhibition | 25% |
| O=C1Nc2ccc(Cl)cc2C1=Cc1cc(Cl)c(O)c(Cl)c1 | TEC | cell-free assay | 0.5 µM | remaining signal | 109% |
| NS(=O)(=O)c1cc(NC(=O)C2(c3ccccc3Cl)CC2)ccc1Oc1cccc(Cl)c1 | TEC | binding, competition with immobilised ligand | 1 µM | remaining binding | 81% |
| Cc1ccc(NC(=O)c2ccc(C)c(C(F)(F)F)c2)cc1C#Cc1nn(C2CCC(O)CC2)c2ncnc(N)c12 (centres unmarked) | TEC phosphorylated | enzyme activity, inhibitor | 10 µM | remaining activity | 24% |
| CC(=O)C1=C(C)N(c2cccc(C(F)(F)F)c2)C(=O)N[C@@H]1c1ccc(C#N)nc1 | TEC | binding, competition with immobilised ligand | 1 µM | remaining binding | 100% |
| O=C1NC(=O)c2cc(Nc3ccc(F)cc3)c(Nc3ccc(F)cc3)cc21 | TEC | cell-free assay | 0.5 µM | remaining signal | 102% |
